This is a sample that favours compounds with a hit; in the whole collection about 1.1% have one here.
FAS TE block: FAS thioesterase domain inhibitors, primary screen, biochemical, fluorescence intensity, uHTS; recombinant FAS-TE, OMFH fluorogenic substrate, fluorescence endpoint; 360,000 tested, 0.67% active; Fatty acid synthase (Homo sapiens), P49327; inhibition, % at 15 µM;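 active = compounds whose normalised, plate-corrected inhibition of enzyme fluorescence in the single-dose primary screen is 50% or more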
hiPSC survival: enhancers of single-cell hiPSC survival, primary screen, ATPlite luminescence; 360,000 tested, 0.044% active; AID 602274, 2012; 100% = ROCK inhibitor wells, 0% = DMSO; survival enhancement, % at 20 µM; in the data active = survival enhancement above about 18%;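 note: cells exposed to compounds for 16 hours before the ATP read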
ABCB6 inh 2: ABCB6 transporter inhibitors, primary screen, K562-ABCB6 cells, flow cytometry, MLPCN library; K562-ABCB6 porphyrin accumulation, 1 h; hits give low values; ATP-binding cassette sub-family B member 6 (Homo sapiens), Q9NP58; 360,000 tested, 0.19% active; fluorescence ratio to DMSO, % at 10 µM; AID 602162, 2011;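 active = fluorescence ratio to DMSO below 75%, the collection mean minus 3 SD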;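 note: signal is porphyrin accumulated inside mitochondria; lower ratio means ABCB6 inhibition with less porphyrin fluorescence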
SENP1 FRET inh: human SENP1 catalytic domain inhibitors, primary screen, biochemical, FRET, uHTS; Sentrin-specific protease 1 (Homo sapiens), Q9P0U3; inhibition, % at 10 µM; recombinant SENP1 catalytic domain, CyPet-SUMO1-YPet FRET cleavage; 360,000 tested, 0.21% active;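 active = inhibition at least 30% at 10 µM, raw YFP signal under a set limit, fluorescence ratio 0.5 to 1.5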
Target sequence (Q9P0U3 419-644 limits assumed): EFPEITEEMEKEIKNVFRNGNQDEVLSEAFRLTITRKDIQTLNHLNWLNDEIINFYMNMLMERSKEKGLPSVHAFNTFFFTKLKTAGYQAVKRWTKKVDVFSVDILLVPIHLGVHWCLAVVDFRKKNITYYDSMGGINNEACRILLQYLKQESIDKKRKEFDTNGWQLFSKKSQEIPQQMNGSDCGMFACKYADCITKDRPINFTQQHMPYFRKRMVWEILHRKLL
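Controls: no-enzyme wells low, DMSO-plus-enzyme wells high control. Test system: human recombinant His6-tagged SENP1 catalytic domain enzyme. Reagent: SFCypet-SUMO1-SFYpet FRET protein substrate, 25 nM final. Doses: one dose per compound, 10 µM, 0.5% DMSO. Detection: FRET, CFP and YFP emission. Timing: 50 min reaction at room temperature.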
ABCB6 inh CP1: ABCB6 transporter inhibitors, confirmation, K562-ABCB6 cells, flow cytometry, cherry pick 1. shares compounds with ABCB6 inh 2. K562-ABCB6 porphyrin accumulation, 1 h; hits give low values. ratio response (% of DMSO), % at 10 µM. 700 tested, under 10 active. AID 602430, 2012;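 active = repeat-averaged ratio response below 75% of DMSO, the collection mean minus 3 SD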;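 note: median porphyrin fluorescence at 575 nm with 488 nm excitation from mitochondria; lower ratio means less porphyrin signal so ABCB6 inhibition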
Large screens that a line does not name were inactive (follow-up assays come after a bar, where shown).

O=C(c1ccccc1)n1c2ccccc2c(=O)n1-c1ccccc1CCl	none
NC(c1ccccc1)c1csc(Nc2ccc(C(F)(F)F)cn2)n1 (stereo not drawn)	ABCB6 inh 2 71 | ABCB6 inh CP1 inactive
CC(NC(=O)CN1CCc2ccccc21)c1ccccc1 (stereo not drawn)	ABCB6 inh 2 59 | ABCB6 inh CP1 inactive
O=C(Nc1cccc(Cl)c1)c1cc2c(=O)n3ccccc3nc2s1	none | ABCB6 inh CP1 inactive
CCOc1ccc(OCC(=O)Nc2ccc(OC)cc2[N+](=O)[O-])cc1	none
O=C(c1ccc([N+](=O)[O-])cc1)N(c1ccccn1)c1ccccn1	none
COc1ccc(CNC(=O)c2cc(S(=O)(=O)N3CCCCC3)ccc2Cl)cc1OC	none
COc1ccc(C(=O)NC2=NCCS2)cc1	ABCB6 inh 2 74 | ABCB6 inh CP1 inactive
O=C(O)CCCCCNc1nc2ncn(Cc3ccccc3)c2c(=O)[nH]1	ABCB6 inh 2 57 | ABCB6 inh CP1 inactive
COc1ccc([C@@H]2Sc3cc(OC)ccc3N(CCN(C(C)C)C(C)C)C(=O)[C@H]2OC(C)=O)cc1	ABCB6 inh 2 51 | ABCB6 inh CP1 inactive
CC(=O)c1ccc(NC(=O)c2ccc(C)c(S(=O)(=O)N3CCOCC3)c2)cc1	none
CC1(C)CC(=O)C=C(Nc2cc(-c3ccccc3)[nH]n2)C1	ABCB6 inh 2 47 | ABCB6 inh CP1 inactive
O=C(NCc1ccc(F)cc1Cl)C1CCN(S(=O)(=O)N2CCC3(CC2)OCCO3)CC1	ABCB6 inh 2 69 | ABCB6 inh CP1 inactive
O=C(Nc1cccnc1)C1Cc2c(-c3ccco3)ccnc2O1 (stereo not drawn)	ABCB6 inh 2 74 | ABCB6 inh CP1 inactive
CCc1cc2c(C)cc(C)cc2nc1SCC(=O)Nc1cc(C)on1	none
COc1cc(OC)cc(C(=O)NC2=NCCS2)c1	none
CC(=O)Nc1ccc(NS(=O)(=O)c2cccc3nonc23)cc1	none
CCOc1ccc(S(=O)(=O)N2CCN(C(=O)c3cc(S(=O)(=O)N4CCOCC4)ccc3C)CC2)cc1	ABCB6 inh 2 68 | ABCB6 inh CP1 inactive
Cc1ccc(O)c(C(CC(=O)NC(C)C)c2ccccc2)c1 (stereo not drawn)	none
COc1ccc(-n2nc(C(=O)NCC3CCCO3)c3ccccc3c2=O)cc1 (stereo not drawn)	ABCB6 inh 2 16 | ABCB6 inh CP1 inactive
CCOC(=O)c1cncc(O)c1	none
CN(CCc1ccccn1)C(=O)CCC1CCCN(C(=O)c2cccc(N(C)C)c2)C1 (stereo not drawn)	none
CC(=O)c1ccc(-c2nnc(CCC(=O)N(C)Cc3c(C)nc4ccccn34)o2)s1	none
CC(=O)Nc1ccc(NC(=O)C2Cc3c(-c4cccc(C(C)=O)c4)ccnc3O2)cc1 (stereo not drawn)	none | ABCB6 inh CP1 inactive
CC(C)c1cc(NCCOCCO)n2c(nc3ccccc32)c1C#N	ABCB6 inh 2 73 | ABCB6 inh CP1 inactive
O=C(CN1C(=O)NC2(CCCCC2)C1=O)Nc1cc(C(F)(F)F)ccc1N1CCCC1	none
CCCOc1ccc(-c2nc(=S)[nH][nH]2)cc1	ABCB6 inh 2 69 | ABCB6 inh CP1 inactive
O=S(=O)(c1ccc2ccccc2c1)N1CCN(C2CCN(Cc3ccccc3)CC2)CC1	ABCB6 inh 2 48 | ABCB6 inh CP1 inactive
COCc1cc(C)nc(SCC(=O)NC2CCCCC2C)c1C#N (stereo not drawn)	none
CCCCN(CC(=O)NC1CCCC1)C(=O)C(=O)Nc1ccc2c(c1)OCCO2	none
CC(C)(C)NC(=O)c1cccc(NC(=O)c2cccc(O)c2)c1	ABCB6 inh 2 63 | ABCB6 inh CP1 inactive
COCCNC(=O)C[C@H]1C[C@H]2c3cc(NS(=O)(=O)c4ccc(F)cc4)ccc3O[C@H]2[C@H](CO)O1	none
O=C(NCc1ccncc1)C1CCN(S(=O)(=O)c2ccc(Cl)c(C(F)(F)F)c2)CC1	none
O=C(COc1ccc2c(-c3ccccc3)cc(=O)oc2c1)NC(Cc1c[nH]c2ccccc12)C(=O)O (stereo not drawn)	none
COc1ccc(C2=NS(=O)(=O)N(C)C(C(=O)N3CCCCC3C)=C2)cc1 (stereo not drawn)	none
O=S(=O)(c1ccc2nc(-c3ccccc3)[nH]c2c1)N1CCN(c2cccc(Cl)c2)CC1	ABCB6 inh 2 58 | ABCB6 inh CP1 inactive
COc1cccc(-c2nnc(-c3ccco3)o2)c1	ABCB6 inh 2 67 | ABCB6 inh CP1 inactive
COc1ccc(S(=O)(=O)N(C)CC(=O)NCCCn2ccnc2)cc1Cl	none
COc1ccc(N2C(=O)CC2(/C=C/c2ccccc2OC)C(=O)NC2CCCC2)cc1 (stereo not drawn)	none
O=C(c1cccs1)N1CCC(c2nc3c(nnn3Cc3ccccc3Cl)c(=O)[nH]2)CC1	none | ABCB6 inh CP1 inactive
CCCC(=O)Nc1nc(-c2ccc3c(c2)CCN3S(C)(=O)=O)cs1	none
CCOC(=O)c1ccc(NS(=O)(=O)c2c(C)nc3sccn3c2=O)cc1	none
Cc1ccccc1-n1ncc2c1CC(C)(C)CC2NC(=O)CCN1CCCCC1=O (stereo not drawn)	none
CC1(C(=O)NS(=O)(=O)c2ccc(Cl)s2)CCN1C(=O)C1(c2ccc(Cl)cc2)CCC1 (stereo not drawn)	none | ABCB6 inh CP1 inactive
CCC(C)NC(=O)c1cc(-c2ccc3c(c2)OCO3)on1 (stereo not drawn)	none
CCn1cc([N+](=O)[O-])c(C(=O)N2CCOCC2)n1	none
O=C(/C=C/c1ccc(Cl)cc1)N1CCN(c2ccc([N+](=O)[O-])c(N3CCOCC3)c2)CC1	none
COc1ccccc1N1CCN(S(=O)(=O)c2ccc3nc(-c4ccccc4)[nH]c3c2)CC1	none
CCOC(=O)CC1COCCN1C(=O)c1cc(COc2ccc(F)cc2Cl)on1 (stereo not drawn)	none
CCN(CC)S(=O)(=O)c1cccc(NC(=O)C(=O)c2c(-c3ccccc3)cc3ccccn23)c1	none
COc1ccccc1-c1cccc(-c2nc(C(=O)N3CCCCC3)cc3c2[C@@H](CCO)N(S(=O)C(C)(C)C)C3)c1 (stereo partly drawn)	none

Compound activity (PubChem)
